Laboratory results reported in ChEMBL document CHEMBL1671644, “Inhibition of human immunodeficiency virus type 1 infection by the candidate microbicide dapivirine, a nonnucleoside reverse transcriptase inhibitor” (Antimicrob Agents Chemother, 2009).
Calls of active or inactive are those of the source. No cut-off for these calls is given here.

Tests used:
[1] = Toxicity against human Ectocervical tissue explants at 0.0001 to 100 uM after 24 hrs by MTT assay
In short: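 Uninfected ectocervical explants were exposed to drug for 2 or 24 h. Viability was measured by MTT reduction per milligram of tissue relative to unexposed explants, either immediately or after overnight culture. Three or four donors, triplicate.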

[2] = Cytotoxicity against human TZM-bl cells after 24 hrs by MTT assay; assay type: cell-based
In short: (§1)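 Uninfected PM-1 or TZM-bl cells were exposed to drug and viability measured by MTT dye reduction as a percentage of untreated controls. CC50 was derived by nonlinear regression.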

[3] = Cytotoxicity against human PM1 cells after 24 hrs by MTT assay; assay type: cell-based; in short: as §1
[4] = Selectivity index, ratio of CC50 for human TZM-bl cells to IC50 for HIV-1 3B; assay type: functional
In short: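 Selectivity index is CC50/IC50, using values determined in the same time period. CC50 was measured by MTT for TZM-bl and PM-1 cells and by trypan blue exclusion after 14 days for macrophages. Both were fitted by nonlinear regression.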

[5] = Selectivity index, ratio of CC50 for human MT-4 cells to IC50 for HIV-1 3B; assay type: functional, MT4
[6] = test system: Human immunodeficiency virus 1; assay: Antiviral activity against HIV-1 subtype CRF01_AE V022821 infected in human MT4 cells assessed as inhibition of viral replication relative to HIV-1 3B; assay type: functional
In short: (§2)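 Recombinant clinical HIV-1 isolates (200 TCID50/well) were tested in MT-4 cells (3 x 10^4/well) over 3–5 days, with an MTT viability read-out. IC50 was fitted by nonlinear regression. Fold change is the isolate IC50 divided by the HIV-1IIIB IC50, tested in parallel.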

[7] = test system: Human immunodeficiency virus 1; assay: Antiviral activity against HIV-1 subtype CRF01_AE V022822 infected in human MT4 cells assessed as inhibition of viral replication relative to HIV-1 3B; assay type: functional
In short: (§3)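 MT-4 cells (3 x 10^4/well) infected with site-directed mutants or recombinant clinical isolates (200 TCID50/well) with drug, cultured 3 to 5 days. Viability read by MTT colorimetric antivirogram assay. IC50 by nonlinear regression; fold change = IC50 for the test isolate / IC50 for wild-type HIV-1 IIIB tested in parallel (mean or median).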

[8] = test system: Human immunodeficiency virus 1; assay: Antiviral activity against HIV-1 subtype CRF01_AE V029521 infected in human MT4 cells assessed as inhibition of viral replication relative to HIV-1 3B; assay type: functional; in short: as §2
[9] = test system: Human immunodeficiency virus 1; assay: Antiviral activity against HIV-1 subtype B V022809 infected in human MT4 cells assessed as inhibition of viral replication relative to HIV-1 3B; assay type: functional; in short: as §3
[10] = test system: Human immunodeficiency virus 1; assay: Antiviral activity against HIV-1 subtype B V022814 infected in human MT4 cells assessed as inhibition of viral replication relative to HIV-1 3B; assay type: functional; in short: as §3
[11] = test system: Human immunodeficiency virus 1; assay: Antiviral activity against HIV-1 subtype C V022816 infected in human MT4 cells assessed as inhibition of viral replication relative to HIV-1 3B; assay type: functional; in short: as §2
[12] = test system: Human immunodeficiency virus 1; assay: Antiviral activity against HIV-1 subtype F V029522 infected in human MT4 cells assessed as inhibition of viral replication relative to HIV-1 3B; assay type: functional; in short: as §3
[13] = test system: Human immunodeficiency virus 1; assay: Antiviral activity against HIV-1 subtype H V022827 harboring NNRTI V179I mutant infected in human MT4 cells assessed as inhibition of viral replication relative to HIV-1 3B; assay type: functional; in short: as §3
[14] = test system: Human immunodeficiency virus 1; assay: Antiviral activity against HIV-1 subtype H V029523 harboring NNRTI K101Q and V179I mutant infected in human MT4 cells assessed as inhibition of viral replication relative to HIV-1 3B; assay type: functional; in short: as §3
[15] = test system: Human immunodeficiency virus 1; assay: Antiviral activity against HIV-1 subtype O V029524 harboring NNRTI A98G, V179E and Y181C mutant infected in human MT4 cells assessed as inhibition of viral replication relative to HIV-1 3B; assay type: functional; in short: as §3
[16] = test system: Human immunodeficiency virus 1; assay: Antiviral activity against HIV-1 SM007 harboring NNTRI 103N mutant infected in human MT4 cells assessed as inhibition of viral replication relative to HIV-1 3B; assay type: functional; in short: as §3
[17] = test system: Human immunodeficiency virus 1; assay: Antiviral activity against HIV-1 SM012 harboring NNTRI 108I mutant infected in human MT4 cells assessed as inhibition of viral replication relative to HIV-1 3B; assay type: functional; in short: as §3
[18] = test system: Human immunodeficiency virus 1; assay: Antiviral activity against HIV-1 SM051 harboring NNTRI 100I and 103N mutant infected in human MT4 cells assessed as inhibition of viral replication relative to HIV-1 3B; assay type: functional; in short: as §3
[19] = test system: Human immunodeficiency virus 1; assay: Antiviral activity against HIV-1 SM058 harboring NNTRI 227L and 106A mutant infected in human MT4 cells assessed as inhibition of viral replication relative to HIV-1 3B; assay type: functional; in short: as §3
[20] = test system: Human immunodeficiency virus 1; assay: Antiviral activity against HIV-1 Bal infected in 1 hr compound pretreated human ectocervical explant tissue assessed as inhibition of provirus formation at 1 nM by RT-PCR; assay type: functional; conditions: Human immunodeficiency virus 1, Bal
In short: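 Ectocervical explants were pretreated with drug for 1 h, then exposed to HIV-1BaL (two 50% tissue infectious doses, about 10^4 TCID50 on PM-1) for 2 h at 37°C with drug present. Explants were washed and cultured overnight, then cultured separately for 10 days. Tissue was proteinase K-digested and proviral LTR DNA measured by multiplex qPCR against β-actin (10 copies/10^5 cells sensitivity). Two donors, triplicate.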

[21] = test system: Human immunodeficiency virus 1; assay: Antiviral activity against HIV-1 Bal infected in human cervical tissue explants assessed as inhibition of dissemination of virus via migratory cells after 2 hrs in presence of 12.5% whole semen; assay type: functional, organism-based
In short: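 Cervical explants were exposed to HIV-1BaL plus drug for 2 h in cervical mucus simulant or whole semen (final 12.5%), then washed. Migratory cells were cocultured with PM-1 indicator cells and infection read as p24 in coculture supernatant.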

[22] = test system: Human immunodeficiency virus 1; assay: Antiviral activity against HIV-1 Bal infected in 2 hrs 1000 nM compound pretreated human ectocervical explant tissue assessed as prolonged inhibition of viral infection post compound removal measured after 2 days post compound removal; assay type: functional
In short: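 Ectocervical explants were exposed to drug (0.01–10 µM) for 2 or 24 h at 37°C and washed. They received HIV-1BaL (2 h) on day 0, 2, 4 or 6 after drug removal, with no drug present. Read-outs at 10 days post-exposure: explant p24 ELISA, tissue proviral DNA by qPCR, and p24 in migratory cell–PM-1 cocultures. Three donors (2 h) or two donors (24 h), triplicate.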

[23] = test system: Human immunodeficiency virus 1; assay: Antiviral activity against HIV-1 3B infected in human MT4 cells after 3 to 5 days by MTT assay; conditions: Human immunodeficiency virus 1, 3B, MT4, 72 to 120 h
[24] = test system: Human immunodeficiency virus 1; assay: Antiviral activity against HIV-1 3B infected in human TZM-bl cells after 24 hrs by luciferase reporter assay; conditions: Human immunodeficiency virus 1, 3B
[25] = test system: Human immunodeficiency virus 1; assay: Antiviral activity against HIV-1 Bal infected in human PM1 cells assessed as inhibition of transmission of virus to premissive T cells at 100 nM

Cc1cc(C)c(Nc2ccnc(Nc3ccc(C#N)cc3)n2)c(C)c1 [DAPIVIRINE]
Activity [1]: Non-toxic
CC50 at 24 h [2]: 20.4 µM
CC50 at 24 h [3]: 11 µM
Selectivity Index [4]: 20400
Selectivity Index [5]: 2389
Ratio IC50 [6]: 1.7
Ratio IC50 [7]: 0.9
Ratio IC50 [8]: 3.5
Ratio IC50 [9]: 1.5
Ratio IC50 [10]: 0.8
Ratio IC50 [11]: 1.8
Ratio IC50 [12]: 1.5
Ratio IC50 [13]: 0.9
Ratio IC50 [14]: 1.4
Ratio IC50 [15]: 150
Ratio IC50 [16]: 5
Ratio IC50 [17]: 1
Ratio IC50 [18]: 2389
Ratio IC50 [19]: 8
inhibition at 0.001 µM [20]: > 99%
inhibition [21]: Active
inhibition (INH) [22]: 90%
IC50 [23]: 0.0009 µM
IC50 [24]: 0.001 µM
inhibition [25]: Active
